Results as given in ChEMBL document CHEMBL4613316, “Synthesis and Selective Functionalization of Thiadiazine 1,1-Dioxides with Efficacy in a Model of Huntington's Disease” (ACS Med Chem Lett, 2020).
Calls of active or inactive are those of the source. The calls are words filed in the database; no cut-off is given here.

Organism: Homo sapiens
Experiment: Agonist activity at HSP70 in human HEK293H cells transfected with HTT17Q assessed as reduction in HTT protein aggregation at 10 uM measured after 6 hrs by DAPI staining based confocal microscopy
Type: cell-based
In short: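 HEK293H cells transfected with 4 μg HTT17Q-mCherry construct; 24 h post-transfection treated with 10 μM compound or DMSO vehicle control for 6 h. Cells stained with DAPI and imaged by confocal microscopy. Aggregates (puncta) counted per cell with a bright-spot detection tool. Significance assessed against DMSO control.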

SMILES | Activity
CCOC(=O)C1=CN(Cc2ccc(C(=O)NO)cc2)S(=O)(=O)NC1c1ccc(Cl)cc1Cl (stereo not given) | Active
CCOC(=O)C1=CN(CCCC(=O)NO)S(=O)(=O)NC1c1ccc(Cl)cc1Cl (stereo not given) | Active
CC1=C(C(=O)OCc2ccccc2)C(c2ccc(Cl)cc2Cl)NC(=O)N1CCCC(=O)O (stereo not given) | Active
COC(=O)CCCN1C=C(C(=O)OCc2ccccc2)C(c2ccc(Cl)cc2Cl)NS1(=O)=O (stereo not given) | Active
CCOC(=O)C1=CN(C(=O)OC(C)(C)C)S(=O)(=O)N(Cc2ccc(C(=O)OC(C)(C)C)cc2)C1c1ccc(Cl)cc1Cl (stereo not given) | Active
CCOC(=O)C1=CN(Cc2ccc(CO)cc2)S(=O)(=O)NC1c1ccc(Cl)cc1Cl (stereo not given) | Active
COC(=O)CCCN1C=C(C(=O)O)C(c2ccc(Cl)cc2Cl)NS1(=O)=O (stereo not given) | Active
O=C(O)CCCN1C=C(C(=O)O)C(c2ccc(Cl)cc2Cl)NS1(=O)=O (stereo not given) | Active
CCOC(=O)C1=CNS(=O)(=O)N(Cc2ccc(C(=O)O)cc2)C1c1ccc(Cl)cc1Cl (stereo not given) | Active
CCOC(=O)C1=CN(Cc2ccc(C(=O)O)cc2)S(=O)(=O)NC1c1ccc(Cl)cc1Cl (stereo not given) | Active
CCOC(=O)C1=CN(CCCC(=O)OC)S(=O)(=O)NC1c1ccc(Cl)cc1Cl (stereo not given) | Active

Target: Histone deacetylase 1 (Homo sapiens) (UniProt Q13547)
Sequence (Q13547 whole entry): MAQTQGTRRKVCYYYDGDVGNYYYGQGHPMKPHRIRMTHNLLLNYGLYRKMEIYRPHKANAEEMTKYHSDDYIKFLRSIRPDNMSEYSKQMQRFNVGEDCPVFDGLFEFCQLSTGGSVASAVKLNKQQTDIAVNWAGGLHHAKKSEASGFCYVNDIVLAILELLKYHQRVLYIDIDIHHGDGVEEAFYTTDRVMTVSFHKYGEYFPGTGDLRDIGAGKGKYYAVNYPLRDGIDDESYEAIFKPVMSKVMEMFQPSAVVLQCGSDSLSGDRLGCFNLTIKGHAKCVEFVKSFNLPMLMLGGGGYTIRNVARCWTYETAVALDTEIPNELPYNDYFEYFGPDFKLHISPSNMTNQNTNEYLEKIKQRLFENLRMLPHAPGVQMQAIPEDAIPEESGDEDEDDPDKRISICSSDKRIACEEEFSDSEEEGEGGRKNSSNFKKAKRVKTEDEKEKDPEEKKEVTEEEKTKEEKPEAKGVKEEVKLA
Experiment: Inhibition of HDAC1 in human HeLa nuclear extract at 0.1 to 1 uM using HDAC substrate incubated for 30 mins by microplate reader assay
Type: cell-free

SMILES | inhibition
CCOC(=O)C1=CN(Cc2ccc(C(=O)NO)cc2)S(=O)(=O)NC1c1ccc(Cl)cc1Cl (stereo not given) | inactive
CCOC(=O)C1=CN(CCCC(=O)NO)S(=O)(=O)NC1c1ccc(Cl)cc1Cl (stereo not given) | inactive
COC(=O)CCCN1C=C(C(=O)O)C(c2ccc(Cl)cc2Cl)NS1(=O)=O (stereo not given) | inactive
CCOC(=O)C1=CNS(=O)(=O)N(Cc2ccc(C(=O)O)cc2)C1c1ccc(Cl)cc1Cl (stereo not given) | inactive

Target: Histone deacetylase 4 (Homo sapiens) (UniProt P56524)
Sequence (P56524 whole entry): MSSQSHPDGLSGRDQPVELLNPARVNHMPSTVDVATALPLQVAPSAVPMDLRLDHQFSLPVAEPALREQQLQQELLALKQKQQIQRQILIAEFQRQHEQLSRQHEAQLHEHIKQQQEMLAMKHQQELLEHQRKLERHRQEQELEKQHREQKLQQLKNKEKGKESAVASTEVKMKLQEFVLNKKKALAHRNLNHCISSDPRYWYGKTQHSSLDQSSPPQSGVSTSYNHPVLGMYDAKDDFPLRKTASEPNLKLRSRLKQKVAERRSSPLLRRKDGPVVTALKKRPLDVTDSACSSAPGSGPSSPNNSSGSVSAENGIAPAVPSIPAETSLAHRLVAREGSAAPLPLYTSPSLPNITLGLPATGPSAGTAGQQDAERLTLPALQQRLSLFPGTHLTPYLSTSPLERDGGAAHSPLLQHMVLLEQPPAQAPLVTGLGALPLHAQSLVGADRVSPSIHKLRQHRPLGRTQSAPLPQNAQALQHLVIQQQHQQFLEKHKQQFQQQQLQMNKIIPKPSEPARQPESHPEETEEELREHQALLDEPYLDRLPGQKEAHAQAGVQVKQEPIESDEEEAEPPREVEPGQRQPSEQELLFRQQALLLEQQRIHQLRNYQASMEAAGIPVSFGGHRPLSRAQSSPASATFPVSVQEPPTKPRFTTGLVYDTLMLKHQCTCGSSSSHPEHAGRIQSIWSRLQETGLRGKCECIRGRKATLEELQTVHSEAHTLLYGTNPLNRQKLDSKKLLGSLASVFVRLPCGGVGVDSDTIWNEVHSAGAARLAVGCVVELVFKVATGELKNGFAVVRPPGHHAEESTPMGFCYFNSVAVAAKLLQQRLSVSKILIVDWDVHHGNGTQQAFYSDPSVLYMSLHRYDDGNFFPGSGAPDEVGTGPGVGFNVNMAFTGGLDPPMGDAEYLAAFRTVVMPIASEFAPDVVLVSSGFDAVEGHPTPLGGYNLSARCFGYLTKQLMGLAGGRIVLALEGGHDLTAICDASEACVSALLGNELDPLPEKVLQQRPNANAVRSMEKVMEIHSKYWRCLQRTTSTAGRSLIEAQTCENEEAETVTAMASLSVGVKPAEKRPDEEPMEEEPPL
Experiment: Inhibition of recombinant human GST-His-tagged HDAC4 at 0.1 to 1 uM using fluorogenic HDAC substrate incubated for 30 mins by microplate reader assay

SMILES | inhibition
CCOC(=O)C1=CN(Cc2ccc(C(=O)NO)cc2)S(=O)(=O)NC1c1ccc(Cl)cc1Cl (stereo not given) | inactive
CCOC(=O)C1=CN(CCCC(=O)NO)S(=O)(=O)NC1c1ccc(Cl)cc1Cl (stereo not given) | inactive
COC(=O)CCCN1C=C(C(=O)O)C(c2ccc(Cl)cc2Cl)NS1(=O)=O (stereo not given) | inactive
CCOC(=O)C1=CNS(=O)(=O)N(Cc2ccc(C(=O)O)cc2)C1c1ccc(Cl)cc1Cl (stereo not given) | inactive

Target: Histone deacetylase 5 (Homo sapiens) (UniProt Q9UQL6)
Sequence (Q9UQL6 whole entry): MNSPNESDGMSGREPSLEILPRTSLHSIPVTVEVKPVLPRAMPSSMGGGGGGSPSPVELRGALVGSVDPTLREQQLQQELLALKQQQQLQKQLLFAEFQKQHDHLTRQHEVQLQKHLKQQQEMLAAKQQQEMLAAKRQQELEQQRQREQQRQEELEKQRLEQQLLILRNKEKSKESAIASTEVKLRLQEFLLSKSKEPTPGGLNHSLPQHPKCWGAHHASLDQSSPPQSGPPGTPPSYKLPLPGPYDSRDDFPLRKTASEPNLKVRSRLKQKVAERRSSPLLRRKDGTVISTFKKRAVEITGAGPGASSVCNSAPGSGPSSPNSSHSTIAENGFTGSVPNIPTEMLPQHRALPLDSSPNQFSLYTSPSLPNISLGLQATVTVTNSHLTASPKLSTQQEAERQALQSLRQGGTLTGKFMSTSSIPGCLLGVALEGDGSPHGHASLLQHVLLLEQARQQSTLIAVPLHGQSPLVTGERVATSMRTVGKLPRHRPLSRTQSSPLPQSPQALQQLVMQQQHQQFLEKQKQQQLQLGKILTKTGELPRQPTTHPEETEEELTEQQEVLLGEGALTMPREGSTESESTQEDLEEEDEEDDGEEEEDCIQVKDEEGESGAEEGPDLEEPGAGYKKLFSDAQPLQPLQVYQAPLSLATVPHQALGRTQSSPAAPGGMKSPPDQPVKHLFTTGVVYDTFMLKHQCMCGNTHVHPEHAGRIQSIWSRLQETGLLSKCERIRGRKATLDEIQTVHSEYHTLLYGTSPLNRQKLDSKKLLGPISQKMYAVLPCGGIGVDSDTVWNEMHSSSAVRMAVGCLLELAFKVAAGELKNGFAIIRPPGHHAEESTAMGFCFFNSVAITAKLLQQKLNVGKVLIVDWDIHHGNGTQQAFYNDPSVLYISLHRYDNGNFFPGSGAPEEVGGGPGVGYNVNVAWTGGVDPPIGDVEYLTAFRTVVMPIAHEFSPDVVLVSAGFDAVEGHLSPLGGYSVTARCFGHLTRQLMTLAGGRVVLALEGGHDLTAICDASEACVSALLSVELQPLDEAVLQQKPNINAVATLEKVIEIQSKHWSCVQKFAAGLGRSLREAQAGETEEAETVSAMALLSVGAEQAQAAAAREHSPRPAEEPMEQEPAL
Experiment: Inhibition of recombinant human GST-His-tagged HDAC5 at 0.1 to 1 uM using fluorogenic HDAC substrate incubated for 30 mins by microplate reader assay

SMILES | inhibition
CCOC(=O)C1=CN(Cc2ccc(C(=O)NO)cc2)S(=O)(=O)NC1c1ccc(Cl)cc1Cl (stereo not given) | inactive
CCOC(=O)C1=CN(CCCC(=O)NO)S(=O)(=O)NC1c1ccc(Cl)cc1Cl (stereo not given) | inactive
COC(=O)CCCN1C=C(C(=O)O)C(c2ccc(Cl)cc2Cl)NS1(=O)=O (stereo not given) | inactive
CCOC(=O)C1=CNS(=O)(=O)N(Cc2ccc(C(=O)O)cc2)C1c1ccc(Cl)cc1Cl (stereo not given) | inactive

Target: Histone deacetylase 2 (Homo sapiens) (UniProt Q92769)
Sequence (Q92769 whole entry): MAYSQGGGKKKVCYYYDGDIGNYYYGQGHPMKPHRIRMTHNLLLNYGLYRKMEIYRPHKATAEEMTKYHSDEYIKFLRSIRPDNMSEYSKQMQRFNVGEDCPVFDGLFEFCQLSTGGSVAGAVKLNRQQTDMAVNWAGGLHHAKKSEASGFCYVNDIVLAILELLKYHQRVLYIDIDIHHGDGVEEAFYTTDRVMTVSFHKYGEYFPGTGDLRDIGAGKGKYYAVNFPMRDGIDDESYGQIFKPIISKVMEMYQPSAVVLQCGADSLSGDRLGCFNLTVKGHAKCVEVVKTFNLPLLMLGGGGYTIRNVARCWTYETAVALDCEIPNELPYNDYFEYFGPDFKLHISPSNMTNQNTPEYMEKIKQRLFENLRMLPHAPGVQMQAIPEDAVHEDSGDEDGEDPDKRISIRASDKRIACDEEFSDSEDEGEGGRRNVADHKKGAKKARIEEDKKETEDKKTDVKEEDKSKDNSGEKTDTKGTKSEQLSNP
Experiment: Inhibition of HDAC2 in human HeLa nuclear extract at 0.1 to 1 uM using HDAC substrate incubated for 30 mins by microplate reader assay
Type: cell-free

SMILES | inhibition
CCOC(=O)C1=CN(Cc2ccc(C(=O)NO)cc2)S(=O)(=O)NC1c1ccc(Cl)cc1Cl (stereo not given) | inactive
CCOC(=O)C1=CN(CCCC(=O)NO)S(=O)(=O)NC1c1ccc(Cl)cc1Cl (stereo not given) | inactive
COC(=O)CCCN1C=C(C(=O)O)C(c2ccc(Cl)cc2Cl)NS1(=O)=O (stereo not given) | inactive
CCOC(=O)C1=CNS(=O)(=O)N(Cc2ccc(C(=O)O)cc2)C1c1ccc(Cl)cc1Cl (stereo not given) | inactive

Target: T1, Protein deacetylase HDAC6 (Homo sapiens) (UniProt Q9UBN7)
T1 sequence (whole entry): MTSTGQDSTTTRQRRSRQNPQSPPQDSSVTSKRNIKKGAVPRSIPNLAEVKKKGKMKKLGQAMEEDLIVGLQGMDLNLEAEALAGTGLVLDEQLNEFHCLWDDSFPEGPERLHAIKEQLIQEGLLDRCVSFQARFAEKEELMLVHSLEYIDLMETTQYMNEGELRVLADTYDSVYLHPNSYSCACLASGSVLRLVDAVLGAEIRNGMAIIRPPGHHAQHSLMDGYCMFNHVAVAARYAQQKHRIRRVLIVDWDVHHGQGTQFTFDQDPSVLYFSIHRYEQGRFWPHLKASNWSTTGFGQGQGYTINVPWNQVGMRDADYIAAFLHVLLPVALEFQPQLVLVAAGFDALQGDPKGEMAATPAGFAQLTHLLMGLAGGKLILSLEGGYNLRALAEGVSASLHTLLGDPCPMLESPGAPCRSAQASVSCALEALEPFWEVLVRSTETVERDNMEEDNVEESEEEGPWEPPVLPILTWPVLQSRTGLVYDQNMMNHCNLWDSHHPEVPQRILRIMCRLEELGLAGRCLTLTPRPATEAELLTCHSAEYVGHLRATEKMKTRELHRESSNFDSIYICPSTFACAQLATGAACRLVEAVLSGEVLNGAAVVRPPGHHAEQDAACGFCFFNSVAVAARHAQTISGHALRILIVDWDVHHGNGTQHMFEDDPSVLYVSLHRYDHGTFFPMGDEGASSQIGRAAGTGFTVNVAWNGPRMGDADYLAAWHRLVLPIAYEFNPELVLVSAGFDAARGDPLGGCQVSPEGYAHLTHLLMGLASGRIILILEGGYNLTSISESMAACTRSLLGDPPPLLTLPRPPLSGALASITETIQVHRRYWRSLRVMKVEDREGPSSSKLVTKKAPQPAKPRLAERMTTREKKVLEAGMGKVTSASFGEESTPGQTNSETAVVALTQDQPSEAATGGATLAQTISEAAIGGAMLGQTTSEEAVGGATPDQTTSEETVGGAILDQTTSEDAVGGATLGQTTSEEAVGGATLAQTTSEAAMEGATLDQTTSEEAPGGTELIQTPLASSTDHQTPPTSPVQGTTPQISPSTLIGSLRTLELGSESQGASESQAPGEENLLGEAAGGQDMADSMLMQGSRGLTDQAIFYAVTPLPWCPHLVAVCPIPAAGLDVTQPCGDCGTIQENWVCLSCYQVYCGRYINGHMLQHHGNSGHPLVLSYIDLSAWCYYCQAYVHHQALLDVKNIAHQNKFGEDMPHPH
Experiment: Inhibition of recombinant human GST-His-tagged HDAC6 at 0.1 to 1 uM using fluorogenic HDAC substrate incubated for 30 mins by microplate reader assay

SMILES | inhibition
CCOC(=O)C1=CN(Cc2ccc(C(=O)NO)cc2)S(=O)(=O)NC1c1ccc(Cl)cc1Cl (stereo not given) | inactive
CCOC(=O)C1=CN(CCCC(=O)NO)S(=O)(=O)NC1c1ccc(Cl)cc1Cl (stereo not given) | inactive
COC(=O)CCCN1C=C(C(=O)O)C(c2ccc(Cl)cc2Cl)NS1(=O)=O (stereo not given) | inactive
CCOC(=O)C1=CNS(=O)(=O)N(Cc2ccc(C(=O)O)cc2)C1c1ccc(Cl)cc1Cl (stereo not given) | inactive

Target: Histone deacetylase 3 (Homo sapiens) (UniProt O15379)
Sequence (O15379 whole entry): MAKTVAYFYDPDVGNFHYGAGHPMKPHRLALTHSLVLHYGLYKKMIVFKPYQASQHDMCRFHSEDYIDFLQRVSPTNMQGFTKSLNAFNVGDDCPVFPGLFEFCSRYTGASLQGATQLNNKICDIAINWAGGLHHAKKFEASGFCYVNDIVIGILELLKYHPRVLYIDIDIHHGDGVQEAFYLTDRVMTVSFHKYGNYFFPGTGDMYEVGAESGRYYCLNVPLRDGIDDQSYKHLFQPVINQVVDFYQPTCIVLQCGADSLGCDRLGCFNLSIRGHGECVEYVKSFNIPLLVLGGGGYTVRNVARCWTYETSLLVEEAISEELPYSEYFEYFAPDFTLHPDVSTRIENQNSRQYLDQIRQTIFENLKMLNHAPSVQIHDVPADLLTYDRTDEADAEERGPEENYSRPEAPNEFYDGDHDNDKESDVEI
Experiment: Inhibition of HDAC3 in human HeLa nuclear extract at 0.1 to 1 uM using HDAC substrate incubated for 30 mins by microplate reader assay
Type: cell-free

SMILES | inhibition
CCOC(=O)C1=CN(Cc2ccc(C(=O)NO)cc2)S(=O)(=O)NC1c1ccc(Cl)cc1Cl (stereo not given) | inactive
CCOC(=O)C1=CN(CCCC(=O)NO)S(=O)(=O)NC1c1ccc(Cl)cc1Cl (stereo not given) | inactive
COC(=O)CCCN1C=C(C(=O)O)C(c2ccc(Cl)cc2Cl)NS1(=O)=O (stereo not given) | inactive
CCOC(=O)C1=CNS(=O)(=O)N(Cc2ccc(C(=O)O)cc2)C1c1ccc(Cl)cc1Cl (stereo not given) | inactive

Target: T2, Histone deacetylase 8 (Homo sapiens) (UniProt Q9BY41)
T2 sequence (whole entry): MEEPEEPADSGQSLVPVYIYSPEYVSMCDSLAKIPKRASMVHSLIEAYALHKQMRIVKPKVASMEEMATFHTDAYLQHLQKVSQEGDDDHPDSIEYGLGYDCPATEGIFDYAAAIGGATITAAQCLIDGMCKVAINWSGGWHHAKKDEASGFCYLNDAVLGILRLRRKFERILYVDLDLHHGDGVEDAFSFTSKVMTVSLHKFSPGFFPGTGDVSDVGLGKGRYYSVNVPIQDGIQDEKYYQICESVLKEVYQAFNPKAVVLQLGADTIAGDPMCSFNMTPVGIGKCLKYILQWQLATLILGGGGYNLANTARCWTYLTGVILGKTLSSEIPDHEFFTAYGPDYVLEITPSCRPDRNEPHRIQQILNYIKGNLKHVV
Experiment: Inhibition of recombinant human GST-His-tagged HDAC8 at 1 uM using fluorogenic HDAC substrate incubated for 30 mins by microplate reader assay relative to control

SMILES | inhibition [%]
CCOC(=O)C1=CN(Cc2ccc(C(=O)NO)cc2)S(=O)(=O)NC1c1ccc(Cl)cc1Cl (stereo not given) | 35 to 60
CCOC(=O)C1=CN(CCCC(=O)NO)S(=O)(=O)NC1c1ccc(Cl)cc1Cl (stereo not given) | 35 to 60
COC(=O)CCCN1C=C(C(=O)O)C(c2ccc(Cl)cc2Cl)NS1(=O)=O (stereo not given) | 35 to 60
CCOC(=O)C1=CNS(=O)(=O)N(Cc2ccc(C(=O)O)cc2)C1c1ccc(Cl)cc1Cl (stereo not given) | 35 to 60

Target: T3, Histone deacetylase 7 (Homo sapiens) (UniProt Q8WUI4)
T3 sequence (whole entry): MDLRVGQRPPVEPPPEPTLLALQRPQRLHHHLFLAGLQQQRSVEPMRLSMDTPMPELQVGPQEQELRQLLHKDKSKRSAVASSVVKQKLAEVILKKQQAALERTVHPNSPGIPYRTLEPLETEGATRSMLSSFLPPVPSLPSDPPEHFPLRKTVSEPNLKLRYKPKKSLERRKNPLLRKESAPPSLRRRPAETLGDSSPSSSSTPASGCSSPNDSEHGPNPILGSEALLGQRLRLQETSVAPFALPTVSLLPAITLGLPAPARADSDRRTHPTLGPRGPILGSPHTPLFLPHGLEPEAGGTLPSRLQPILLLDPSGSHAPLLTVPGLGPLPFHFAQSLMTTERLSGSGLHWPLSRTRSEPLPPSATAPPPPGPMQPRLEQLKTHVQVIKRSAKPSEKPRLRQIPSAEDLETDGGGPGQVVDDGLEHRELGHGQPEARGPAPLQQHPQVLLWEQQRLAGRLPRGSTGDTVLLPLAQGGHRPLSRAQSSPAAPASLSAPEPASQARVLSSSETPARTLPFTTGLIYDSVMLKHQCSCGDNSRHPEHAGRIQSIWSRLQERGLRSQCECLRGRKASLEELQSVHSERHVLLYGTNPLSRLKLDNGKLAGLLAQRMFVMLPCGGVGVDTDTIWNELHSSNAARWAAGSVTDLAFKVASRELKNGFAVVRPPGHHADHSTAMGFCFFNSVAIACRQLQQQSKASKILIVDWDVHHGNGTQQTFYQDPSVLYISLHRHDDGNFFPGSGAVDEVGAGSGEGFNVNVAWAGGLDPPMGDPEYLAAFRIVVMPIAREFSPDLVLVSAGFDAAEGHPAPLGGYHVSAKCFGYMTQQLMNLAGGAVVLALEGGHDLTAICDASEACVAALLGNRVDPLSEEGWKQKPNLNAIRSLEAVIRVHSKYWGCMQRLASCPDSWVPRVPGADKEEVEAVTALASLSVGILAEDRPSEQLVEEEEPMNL
Experiment: Inhibition of recombinant human GST-His-tagged HDAC7 at 1 uM using fluorogenic HDAC substrate incubated for 30 mins by microplate reader assay relative to control

SMILES | inhibition [%]
CCOC(=O)C1=CN(Cc2ccc(C(=O)NO)cc2)S(=O)(=O)NC1c1ccc(Cl)cc1Cl (stereo not given) | 40
